Tests used:
[1] = Inhibitory effect on HIV-1 RT activity using template primer,poly (rC)-oligo (dG)
[2] = biological target: HIV-1 RT (reverse transcriptase); test: Inhibitory effect on HIV-1 RT activity using template primer,poly (rA)-oligo (dT)
Summary of the method: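 Recombinant HIV-1 reverse transcriptase with poly(rA)-oligo(dT) as template-primer; IC50 is the 50% inhibition concentration, given as the mean of at least two separate experiments.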

SMILES | IC50 [1] [µM] | IC50 [2] [µM]
CCN(C)C(=O)Oc1nsnc1-c1c(Cl)cccc1Cl [Ethyl-methyl-carbamic acid 4-(2,6-dichloro-phenyl)-[1,2,5]thiadiazol-3-yl ester] | 0.3 | 3.4
CCCN(C)C(=O)Oc1nsnc1-c1c(Cl)cccc1Cl [Methyl-propyl-carbamic acid 4-(2,6-dichloro-phenyl)-[1,2,5]thiadiazol-3-yl ester] | 0.8 | 5.8
CCCCN(C)C(=O)Oc1nsnc1-c1c(Cl)cccc1Cl [Butyl-methyl-carbamic acid 4-(2,6-dichloro-phenyl)-[1,2,5]thiadiazol-3-yl ester] | – | 12
CC(=O)c1ccc(C)cc1N[C@H](C(N)=O)c1c(Cl)cccc1Cl | – | 16

Reference: BindingDB's records for doi:10.1021/jm00012a002 (Tosoh, 1995)
